Experimental data: ChEMBL document CHEMBL2040734, “Benzothiazoles: search for anticancer agents” (2012)

How the values were obtained:
Type in all cases: functional
CCRF-CEM [1] = test: Cytotoxicity against human CCRF-CEM cells at 0.01 uM after 48 hrs by sulforhodamine B assay
Summary of the method: (§1)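 CCRF-CEM suspension leukemia cells in RPMI 1640 with 5% FBS and 2 mM L-glutamine, plated 24 h before dosing. Five concentrations (0.01–100 µM) were applied from a DMSO stock for 48 h at 37 °C. Settled cells were fixed with 80% TCA (final 16%) and stained with SRB, with read-out at 515 nm. Percent growth was derived from time-zero and control absorbances.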

NCI-H322M = test: Cytotoxicity against human NCI-H322M cells assessed as cell growth at 0.01 uM after 48 hrs by sulforhodamine B assay; conditions: read-out: Activity
Malme-3M [2] = test: Cytotoxicity against human MALME-3M cells assessed as cell growth at 0.01 uM after 48 hrs by sulforhodamine B assay; conditions: read-out: Activity
SK-MEL-2 = test: Cytotoxicity against human SK-MEL-2 cells assessed as cell growth at 10 uM after 48 hrs by sulforhodamine B assay; conditions: SK-MEL-2, 48 h, read-out: Activity
CCRF-CEM [3] = test: Cytotoxicity against human CCRF-CEM cells assessed as cell growth at 100 uM after 48 hrs by sulforhodamine B assay; conditions: read-out: Activity; summary of the method: as §1
HCT-15 = test: Cytotoxicity against human HCT15 cells assessed as cell growth at 10 '-5 M after 48 hrs by sulforhodamine B assay; conditions: HCT-15, 48 h, read-out: Activity
Summary of the method: (§2)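 Primary one-dose screen across the NCI 60-line panel at 10 µM. Cells were grown in RPMI 1640 with 5% FBS and 2 mM L-glutamine and held 24 h before drug. Drug was diluted from a DMSO concentrate. Exposure was 48 h at 37 °C, 5% CO2. Cells were fixed with TCA and stained with SRB, with absorbance read at 515 nm. Percent growth was calculated against time-zero and untreated control.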

SF-295 = test: Cytotoxicity against human SF295 cells assessed as cell growth at 1 uM after 48 hrs by sulforhodamine B assay; conditions: SF-295, 48 h, read-out: Activity
MDA-MB-468 [4] = test: Cytotoxicity against human MDA-MB-468 cells assessed as cell growth at 100 uM after 48 hrs by sulforhodamine B assay; conditions: MDA-MB-468, 48 h, read-out: Activity
KM12 = test: Cytotoxicity against human KM12 cells assessed as cell growth at 100 uM after 48 hrs by sulforhodamine B assay; conditions: KM12, 48 h, read-out: Activity
SF-539 = test: Cytotoxicity against human SF539 cells assessed as cell growth at 0.1 uM after 48 hrs by sulforhodamine B assay; conditions: SF-539, 48 h, read-out: Activity
CAKI-1 = test: Cytotoxicity against human Caki1 cells assessed as cell growth at 1 uM after 48 hrs by sulforhodamine B assay; conditions: CAKI-1, 48 h, read-out: Activity
Summary of the method: (§3)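 NCI-60 five-dose screen. Cells were grown in RPMI 1640 with 5% FBS and 2 mM L-glutamine and preincubated 24 h. Compound (DMSO stock) was tested at 0.01, 0.1, 1, 10 and 100 µM for 48 h at 37 °C. Cells were fixed in situ with cold TCA (final 10%) and stained with 0.4% SRB. A515 was read, and percent growth was calculated against time-zero and control plates.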

M14 = test: Cytotoxicity against human M14 cells assessed as cell growth at 10 uM after 48 hrs by sulforhodamine B assay; conditions: M14, 48 h, read-out: Activity
T47D = test: Cytotoxicity against human T47D cells assessed as cell growth at 10 uM after 48 hrs by sulforhodamine B assay; conditions: read-out: Activity
RPMI-8226 = test: Cytotoxicity against human RPMI8226 cells assessed as cell growth at 10 uM after 48 hrs by sulforhodamine B assay; conditions: RPMI-8226, 48 h, read-out: Activity
MDA-MB-468 [5] = test: Cytotoxicity against human MDA-MB-468 cells assessed as cell growth at 1 uM after 48 hrs by sulforhodamine B assay; conditions: MDA-MB-468, 48 h, read-out: Activity
Malme-3M [6] = test: Cytotoxicity against human MALME-3M cells assessed as cell growth at 100 uM after 48 hrs by sulforhodamine B assay; conditions: read-out: Activity
NCI-H23 = test: Cytotoxicity against human NCI-H23 cells assessed as cell growth at 10 uM after 48 hrs by sulforhodamine B assay; conditions: NCI-H23, 48 h, read-out: Activity
[7] = Cytotoxicity against human Hs 578T cells assessed as cell growth at 0.01 uM after 48 hrs by sulforhodamine B assay; conditions: read-out: Activity
Summary of the method: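 Five-dose NCI panel run at 0.01, 0.1, 1, 10 and 100 µM. Cells were in RPMI 1640 with 5% FBS and 2 mM L-glutamine, seeded at 5000–40,000 cells/well and pre-incubated 24 h. Drug was diluted from a DMSO stock into medium with 50 µg/ml gentamicin. Exposure was 48 h at 37 °C, 5% CO2. Cells were fixed with cold TCA and stained with 0.4% SRB, read at 515 nm. Percent growth came from time-zero, control and test absorbances.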

MDA-MB-231 = test: Cytotoxicity against human MDA-MB-231 cells assessed as cell growth at 0.1 uM after 48 hrs by sulforhodamine B assay; conditions: MDA-MB-231, 48 h, read-out: Activity
MDA-MB-468 [8] = test: Cytotoxicity against human MDA-MB-468 cells assessed as cell growth at 0.1 uM after 48 hrs by sulforhodamine B assay; conditions: MDA-MB-468, 48 h, read-out: Activity
SK-MEL-28 = test: Cytotoxicity against human SK-MEL-28 cells assessed as cell growth at 10 '-5 M after 48 hrs by sulforhodamine B assay; conditions: SK-MEL-28, 48 h, read-out: Activity
786-0 = test: Cytotoxicity against human 786-0 cells assessed as cell growth at 0.1 uM after 48 hrs by sulforhodamine B assay; conditions: 786-0, 48 h, read-out: Activity; summary of the method: as §3
SW-620 = test: Cytotoxicity against human SW620 cells assessed as cell growth at 100 uM after 48 hrs by sulforhodamine B assay; conditions: SW-620, 48 h, read-out: Activity
HOP-62 = test: Cytotoxicity against human HOP62 cells assessed as cell growth at 10 '-5 M after 48 hrs by sulforhodamine B assay; conditions: HOP-62, 48 h, read-out: Activity; summary of the method: as §2
HCC 2998 = test: Growth inhibition of human HCC2998 cells after 48 hrs by sulforhodamine B assay; conditions: HCC 2998, 48 h; for CC50: read-out: LC50 (the source's name)
Summary of the method: (§4)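 Adherent NCI-60 lines were grown in RPMI 1640 with 5% FBS and 2 mM L-glutamine, plated at 5000–40,000 cells/well and preincubated 24 h. They were then exposed to five concentrations (0.01–100 µM, from a DMSO stock) for 48 h at 37 °C, 5% CO2. Cells were fixed with cold TCA (10% final, 60 min, 4 °C) and stained with 0.4% SRB. Dye was solubilized in 10 mM Tris base and A515 read. GI50 was derived from time-zero, control and treated absorbances.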

OVCAR-8 = test: Growth inhibition of human OVCAR8 cells after 48 hrs by sulforhodamine B assay; conditions: OVCAR-8, 48 h; summary of the method: as §4
[9] = Cytotoxicity against human Hs 578T cells assessed as cell growth at 100 uM after 48 hrs by sulforhodamine B assay; conditions: read-out: Activity

Row | SMILES | Activity (CCRF-CEM [1]) [%] | growth at 0.01 µM (NCI-H322M) [%] | growth at 0.01 µM (Malme-3M [2]) [%] | growth at 10 µM (SK-MEL-2) [%] | growth at 100 µM (CCRF-CEM [3]) [%] | growth at 10 µM (HCT-15) [%] | growth at 1 µM (SF-295) [%] | growth at 100 µM (MDA-MB-468 [4]) [%] | growth at 100 µM (KM12) [%] | growth at 0.1 µM (SF-539) [%] | growth at 1 µM (CAKI-1) [%] | growth at 10 µM (M14) [%] | growth at 10 µM (T47D) [%] | growth at 10 µM (RPMI-8226) [%] | growth at 1 µM (MDA-MB-468 [5]) [%] | growth at 100 µM (Malme-3M [6]) [%] | growth at 10 µM (NCI-H23) [%] | growth at 0.01 µM [7] [%] | growth at 0.1 µM (MDA-MB-231) [%] | growth at 0.1 µM (MDA-MB-468 [8]) [%] | also measured
1 | Clc1cccc(Cl)c1Nc1nc2cccc(Cl)c2s1 | 96 | 92 | 101 | -64 | -12 | -42.5 | 33 | -59 | -98 | 100 | 18 | -68 | -90 | -19 | 23 | -84 | -71 | 87 | 81 | 81 | growth at 10 µM (SK-MEL-28): -48.1%; growth at 0.1 µM (786-0): 94%; growth at 100 µM (SW-620): -82%; growth at 10 µM (HOP-62): -38.2%; GI50 (HCC 2998): 1.34 µM; TGI (HCC 2998): 2.78 µM; CC50 (HCC 2998): 5.74 µM; GI50 (OVCAR-8): 1.15 µM; TGI (OVCAR-8): 2.83 µM; growth at 100 µM [9]: -17%
2 | Cc1ccc2nc(Nc3c(C)cccc3C)sc2c1 | 94 | 97 | 102 | 48 | 83 | 19.9 | 44 | 27 | 48 | 97 | 39 | 42 | 60 | 55 | 21 | 53 | 58 | 92 | 84 | 82 | growth at 10 µM (SK-MEL-28): 45.5%; growth at 0.1 µM (786-0): 97%; growth at 100 µM (SW-620): 45%; growth at 10 µM (HOP-62): 45.7%; GI50 (HCC 2998): > 100 µM; TGI (HCC 2998): > 100 µM; CC50 (HCC 2998): > 100 µM; GI50 (OVCAR-8): 57.9 µM; TGI (OVCAR-8): > 100 µM; CC50 (OVCAR-8; read-out: LC50 (the source's name)): > 100 µM; growth at 100 µM [9]: 27%
